# Experimental data collected from several papers.
# Lines come from different studies, so protocols differ.
# Cell line: A549
# Effect on: cell growth or viability
# Technique: CCK-8
Compound,conditions,measurement,value
O=C(Nc1ccccc1/N=c1\cc(-c2ccc3c(c2)OCO3)oc2ccccc12)N1CCNCC1,1 µM,inhibition,-6.54%
O=C(Nc1ccc(-c2ccc3ncn(Cc4ccc5c(c4)OCO5)c(=O)c3c2)cn1)c1ccccc1,72 h,IC50,> 10 µM
COc1ccc(NC(=O)NCc2cn(Cc3ccc(Br)cc3)nn2)cc1,"50 µM, 72 h",viability,96.4%
Nc1ccccc1/N=c1\cc(-c2ccc3c(c2)OCO3)oc2ccccc12,1 µM,inhibition,11.1%
CCCCC(=O)Nc1ccc(-c2ccc3ncn(CCC)c(=O)c3c2)c(C)n1,72 h,IC50,> 10 µM
Cc1ccccc1Cn1cc(-c2cccc(NC(=O)Nc3ccc(F)cc3)c2)nn1,"20 µM, 72 h",viability,114%
NCCC(=O)Nc1ccccc1/N=c1\cc(-c2ccc3nc(N)oc3c2)oc2ccc(F)cc12,1 µM,inhibition,42.4%
CCCCn1cnc2ccc(-c3ccc(NC(=O)NCCc4ccccc4)nc3)cc2c1=O,72 h,IC50,> 10 µM
O=C(Nc1ccc(-c2cn(Cc3ccc(Cl)cc3)nn2)cc1)Nc1ccccc1Br,"20 µM, 72 h",viability,102%
COc1ccc(NC(=O)Nc2ccc(-c3cn(Cc4ccc(Br)cc4)nn3)cc2)cc1,"50 µM, 72 h",viability,101%
O=C(Nc1ccc(Cl)cc1)Nc1ccc(-c2cn(Cc3ccc(Cl)cc3)nn2)cc1,"50 µM, 72 h",viability,79.6%
COc1ccc2/c(=N/c3ccccc3NC(=O)[C@H](C)N)cc(-c3ccc4c(c3)OCCO4)oc2c1,1 µM,inhibition,-2.21%
